The source made the active and inactive calls. The calls are words filed in the database; no cut-off is given here.
Columns and labels:
[1] = molecular target: T1, Histone-lysine N-methyltransferase, H3 lysine-79 specific (Homo sapiens, UniProt Q8TEK3); assay: Binding affinity to recombinant N-terminal DOT1L (1 to 420 residues) (unknown origin) expressed in Escherichia coli (DE3) assessed as dissociation constant by surface plasmon resonance assay
[2] = Apparent permeability across apical to basolateral side in human Caco-2 cells at 10 uM incubated for 90 mins at pH 7.4 by LC/MS analysis; type: ADME, cell-based; conditions: Caco-2, pH 7.4
[3] = Apparent permeability across basolateral to apical side in human Caco-2 cells at 10 uM incubated for 90 mins at pH 7.4 by LC/MS analysis; type: ADME, cell-based; conditions: Caco-2, pH 7.4
[4] = molecular target: Histone-lysine N-methyltransferase SUV39H2 (Homo sapiens) (UniProt Q9H5I1); assay: Inhibition of SUV39H2 (unknown origin) using H3 1-25 peptide in presence of SAM
How it was run: (§1)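 Radiometric methyltransferase panel in which 3H-SAM, at or below each enzyme's Km, methylates biotinylated peptide substrates. They were quenched with 7.5 M guanidine-HCl, diluted, captured on streptavidin flash plates for 1 h, and counted by scintillation.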

[5] = molecular target: Histone-lysine N-methyltransferase EHMT2 (Homo sapiens) (UniProt Q96KQ7); assay: Inhibition of G9a (unknown origin) using H3 1-25 peptide in presence of SAM; how it was run: as §1
[6] = molecular target: Histone-lysine N-methyltransferase EHMT1 (Homo sapiens) (UniProt Q9H9B1); assay: Inhibition of EHMT1 (unknown origin) using H3 1-25 peptide in presence of SAM; how it was run: as §1
[7] = molecular target: Histone-lysine N-methyltransferase SETDB1 (Homo sapiens) (UniProt Q15047); assay: Inhibition of SETDB1 (unknown origin) using H3 1-25 peptide in presence of SAM; how it was run: as §1
[8] = molecular target: Protein arginine N-methyltransferase 3 (Homo sapiens) (UniProt O60678); assay: Inhibition of PRMT3 (unknown origin) using H3 1-24 peptide in presence of SAM; how it was run: as §1
[9] = molecular target: Histone-lysine N-methyltransferase SETD7 (Homo sapiens) (UniProt Q8WTS6); assay: Inhibition of SETD7 (unknown origin) using H3 1-25 peptide in presence of SAM; how it was run: as §1
[10] = molecular target: Histone-lysine N-methyltransferase 2A (Homo sapiens) (UniProt Q03164); assay: Inhibition of MLL (unknown origin) using H3 1-25 peptide in presence of SAM; how it was run: as §1
[11] = molecular target: N-lysine methyltransferase KMT5A (Homo sapiens) (UniProt Q9NQR1); assay: Inhibition of SETD8 (unknown origin) using […] in presence of SAM; how it was run: as §1
[12] = molecular target: Histone-lysine N-methyltransferase KMT5B (Homo sapiens) (UniProt Q4FZB7); assay: Inhibition of […] (unknown origin) using H4 K20Me1 peptide in presence of SAM; how it was run: as §1
[13] = molecular target: Histone-lysine N-methyltransferase KMT5C (Homo sapiens) (UniProt Q86Y97); assay: Inhibition of SUV420H2 (unknown origin) using H4 K20Me1 peptide in presence of SAM; how it was run: as §1
Homo sapiens [14] = organism: Homo sapiens; assay: Inhibition of PRC2 (unknown origin) using H3 21-44 peptide in presence of SAM; how it was run: as §1
[15] = molecular target: DNA (cytosine-5)-methyltransferase 1 (Homo sapiens) (UniProt P26358); assay: Inhibition of DNMT1 (unknown origin) using ds-DNA peptide in presence of SAM; how it was run: as §1
[16] = molecular target: T2, Protein arginine N-methyltransferase 5 (Homo sapiens, UniProt O14744); assay: Inhibition of PRMT5 (unknown origin) using H4 1-24 peptide in presence of SAM; how it was run: as §1
[17] = molecular target: Adenosine receptor A1 (Homo sapiens) (UniProt P30542); assay: Inhibition of human Adenosine A1 receptor at 1 uM relative to control
[18] = molecular target: Adenosine receptor A2a (Homo sapiens) (UniProt P29274); assay: Inhibition of human Adenosine 2A receptor at 1 uM relative to control
[19] = molecular target: Alpha-1A adrenergic receptor (Rattus norvegicus) (UniProt P43140); assay: Inhibition of rat Adrenergic alpha 1A receptor at 1 uM relative to control
[20] = molecular target: Alpha-1B adrenergic receptor (Rattus norvegicus) (UniProt P15823); assay: Inhibition of rat Adrenergic alpha 1B receptor at 1 uM relative to control
[21] = molecular target: Alpha-2A adrenergic receptor (Homo sapiens) (UniProt P08913); assay: Inhibition of human Adrenergic alpha 2A receptor at 1 uM relative to control
[22] = molecular target: Beta-1 adrenergic receptor (Homo sapiens) (UniProt P08588); assay: Inhibition of human Adrenergic beta1 receptor at 1 uM relative to control
[23] = molecular target: Beta-2 adrenergic receptor (Homo sapiens) (UniProt P07550); assay: Inhibition of human Adrenergic beta 2 receptor at 1 uM relative to control
Rattus norvegicus [24] = organism: Rattus norvegicus; assay: Inhibition of rat Calcium 2 channel L, dihydropyridine site at 1 uM relative to control
[25] = molecular target: Cannabinoid receptor 1 (Homo sapiens) (UniProt P21554); assay: Inhibition of human CB1R at 1 uM relative to control
[26] = molecular target: D(1A) dopamine receptor (Homo sapiens) (UniProt P21728); assay: Inhibition of human dopamine D1 receptor at 1 uM relative to control
[27] = molecular target: D(2) dopamine receptor (Homo sapiens) (UniProt P14416); assay: Inhibition of human dopamine D2s receptor at 1 uM relative to control
Rattus norvegicus [28] = organism: Rattus norvegicus; assay: Inhibition of rat central GABAA receptor at 1 uM by flunitrazepam radioligand binding assay relative to control
Rattus norvegicus [29] = organism: Rattus norvegicus; assay: Inhibition of rat central GABAA receptor at 1 uM by muscimol radioligand binding assay relative to control
[30] = molecular target: Glutamate NMDA receptor (Rattus norvegicus) (UniProt P35439+Q00959+Q00960+Q00961+Q62645+Q8VHN2+Q9R1M7); assay: Inhibition of rat NMDA glutamate receptor at 1 uM relative to control; type: protein-complex assay
[31] = molecular target: Histamine H1 receptor (Homo sapiens) (UniProt P35367); assay: Inhibition of human histamine H1 receptor at 1 uM relative to control
Rattus norvegicus [32] = organism: Rattus norvegicus; assay: Inhibition of rat central imidazoline receptor 2 at 1 uM relative to control
[33] = molecular target: Muscarinic acetylcholine receptor M2 (Homo sapiens) (UniProt P08172); assay: Inhibition of human muscarinic acetylcholine M2 receptor at 1 uM relative to control
[34] = molecular target: Muscarinic acetylcholine receptor M3 (Homo sapiens) (UniProt P20309); assay: Inhibition of human muscarinic acetylcholine M3 receptor at 1 uM relative to control
Homo sapiens [35] = organism: Homo sapiens; assay: Inhibition of human nicotinic acetylcholine alpha at 1 uM relative to control
[36] = molecular target: Mu-type opioid receptor (Homo sapiens) (UniProt P35372); assay: Inhibition of human MOP receptor at 1 uM relative to control
hERG (KCNH2) = hERG (KCNH2) (Homo sapiens, UniProt Q12809); assay: Inhibition of human ERG at 1 uM relative to control; type: toxicity
[37] = molecular target: Prostaglandin E2 receptor EP4 subtype (Homo sapiens) (UniProt P35408); assay: Inhibition of human EP4 receptor at 1 uM relative to control
[38] = molecular target: 5-hydroxytryptamine receptor 2B (Homo sapiens) (UniProt P41595); assay: Inhibition of human 5HT2B receptor at 1 uM relative to control
[39] = molecular target: Sigma non-opioid intracellular receptor 1 (Homo sapiens) (UniProt Q99720); assay: Inhibition of human sigma 1 receptor at 1 uM relative to control
[40] = molecular target: Sodium-dependent noradrenaline transporter (Homo sapiens) (UniProt P23975); assay: Inhibition of human norepinephrine transporter at 1 uM relative to control
Homo sapiens [41] = organism: Homo sapiens; assay: Inhibition of human nicotinic acetylcholine at 1 uM relative to control
MV4-11 = assay: Downregulation of H3K79me2 in human MV4-11 cells habouring MLL/AF4 fusion protein measured upto 48 hrs by immuno blot analysis; type: functional, cell-based
MOLM-13 [42] = assay: Downregulation of H3K79me2 in human MOLM-13 cells at 1 uM by immuno blot analysis; type: functional, cell-based; conditions: time 3-7 day, TDE = time-dependent effect
How it was run: (§2)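 Exponentially growing Molm13 cells were plated at 2 × 10^5 per well in 2 ml and exposed to 1 μM compound or DMSO for the indicated times. Extracted histones (3 μg) were run on 10% Bis-Tris gels and transferred to nitrocellulose. Blots were probed with primary antibody (1:1000 in 5% milk/TBS-T), then anti-rabbit secondary, with chemiluminescent detection.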

MOLM-13 [43] = assay: Downregulation of H3K79me2 in human MOLM-13 cells measured for 3 to 7 days by immuno blot analysis; type: functional, cell-based; conditions: dose 1.0 µM, time 3-7 day; how it was run: as §2
MOLM-13 [44] = assay: Inhibition of HOXA9 level in human MOLM-13 cells at 1 uM measured after 7 days by SYBR green staining based PCR analysis; type: functional, cell-based; conditions: time 7.0 day
How it was run: (§3)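 RNA was extracted with Qiazol and reverse-transcribed. SYBR green qPCR used gene-specific primer pairs for HOXA9 and Meis1.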

MOLM-13 [45] = assay: Inhibition of Meis1 level in human MOLM-13 cells at 1 uM measured after 7 days by SYBR green staining based PCR analysis; type: functional, cell-based; conditions: time 7.0 day; how it was run: as §3
Cord blood cell [46] = assay: Cytotoxicity against human Cord blood cell habouring MIL-AF9 fusion protein assessed as reduction in cell viability at 1 to 5 uM incubated for 14 days by resazurin dye based […] assay; type: functional; conditions: dose 1-5 µM, time 14.0 day
How it was run: (§4)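 Transformed human cord blood cells were cultured with DMSO or inhibitor at 1 and 5 μM for 14 days. Resazurin (0.1 mg ml−1) was added for 4 h and resorufin fluorescence was read. Data are from at least two independent experiments, each with three repeats, shown as s.e. of the mean.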

Cord blood cell [47] = assay: Cytotoxicity against human Cord blood cell habouring TLS-ERG fusion protein assessed as reduction in cell viability at 1 to 5 uM incubated for 14 days by resazurin dye based […] assay; type: functional; conditions: dose 1-5 µM, time 14.0 day; how it was run: as §4
[48] = molecular target: T1, Histone-lysine N-methyltransferase, H3 lysine-79 specific; assay: Binding affinity to recombinant N-terminal DOT1L (1 to 420 residues) (unknown origin) expressed in Escherichia coli (DE3) assessed as dissociation constant by SPR analysis
cells [49] = conditions: Homo sapiens, MCF-10A
cells [50] = conditions: Homo sapiens, A-431
[51] = molecular target: T2, Protein arginine N-methyltransferase 5; assay: Inhibition of human PRMT5; how it was run: as §1

T2 sequence (O14744 whole entry): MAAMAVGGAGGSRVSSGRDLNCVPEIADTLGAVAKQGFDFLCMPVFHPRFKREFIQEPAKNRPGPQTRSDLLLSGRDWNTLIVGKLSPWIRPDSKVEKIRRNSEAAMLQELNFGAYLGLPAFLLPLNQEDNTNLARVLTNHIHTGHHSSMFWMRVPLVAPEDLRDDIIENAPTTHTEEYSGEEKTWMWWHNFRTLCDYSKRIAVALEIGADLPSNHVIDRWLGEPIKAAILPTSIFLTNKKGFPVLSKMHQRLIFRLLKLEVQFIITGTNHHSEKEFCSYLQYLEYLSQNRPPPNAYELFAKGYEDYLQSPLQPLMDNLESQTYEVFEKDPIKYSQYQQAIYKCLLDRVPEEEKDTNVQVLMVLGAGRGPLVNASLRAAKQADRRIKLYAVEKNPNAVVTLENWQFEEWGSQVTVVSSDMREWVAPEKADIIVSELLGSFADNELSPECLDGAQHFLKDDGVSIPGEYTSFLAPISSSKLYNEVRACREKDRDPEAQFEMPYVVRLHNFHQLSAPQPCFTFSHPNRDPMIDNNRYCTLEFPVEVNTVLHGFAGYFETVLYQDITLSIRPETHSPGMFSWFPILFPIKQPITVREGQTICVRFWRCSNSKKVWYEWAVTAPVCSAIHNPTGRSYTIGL
Sequence of Histone-lysine N-methyltransferase KMT5B (Homo sapiens) (Q4FZB7 whole entry, looked up): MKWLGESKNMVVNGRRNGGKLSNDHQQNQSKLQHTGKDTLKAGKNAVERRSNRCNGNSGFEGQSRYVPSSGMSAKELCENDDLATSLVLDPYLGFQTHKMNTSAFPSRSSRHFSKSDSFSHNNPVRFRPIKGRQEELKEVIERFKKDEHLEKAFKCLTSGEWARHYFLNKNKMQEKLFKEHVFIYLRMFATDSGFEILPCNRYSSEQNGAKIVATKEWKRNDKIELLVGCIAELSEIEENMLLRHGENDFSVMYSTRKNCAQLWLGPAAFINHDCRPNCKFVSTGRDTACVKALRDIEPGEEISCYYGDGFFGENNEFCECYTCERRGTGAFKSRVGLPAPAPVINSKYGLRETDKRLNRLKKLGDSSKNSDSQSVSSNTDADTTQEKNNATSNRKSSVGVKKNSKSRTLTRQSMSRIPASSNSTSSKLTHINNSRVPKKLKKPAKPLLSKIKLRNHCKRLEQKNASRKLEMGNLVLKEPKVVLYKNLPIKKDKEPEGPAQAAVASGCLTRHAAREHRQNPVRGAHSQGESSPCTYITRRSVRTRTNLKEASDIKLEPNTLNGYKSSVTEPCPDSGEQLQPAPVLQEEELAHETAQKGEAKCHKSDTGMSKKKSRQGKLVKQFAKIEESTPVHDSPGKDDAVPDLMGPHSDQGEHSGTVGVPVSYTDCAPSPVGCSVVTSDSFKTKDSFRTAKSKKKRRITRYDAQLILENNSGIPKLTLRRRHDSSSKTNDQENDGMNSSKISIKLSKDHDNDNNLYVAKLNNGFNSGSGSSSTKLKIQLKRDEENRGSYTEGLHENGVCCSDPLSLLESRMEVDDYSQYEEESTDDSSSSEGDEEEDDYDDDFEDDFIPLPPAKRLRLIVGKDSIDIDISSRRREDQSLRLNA
Sequence of Histone-lysine N-methyltransferase SETD7 (Homo sapiens) (Q8WTS6 whole entry): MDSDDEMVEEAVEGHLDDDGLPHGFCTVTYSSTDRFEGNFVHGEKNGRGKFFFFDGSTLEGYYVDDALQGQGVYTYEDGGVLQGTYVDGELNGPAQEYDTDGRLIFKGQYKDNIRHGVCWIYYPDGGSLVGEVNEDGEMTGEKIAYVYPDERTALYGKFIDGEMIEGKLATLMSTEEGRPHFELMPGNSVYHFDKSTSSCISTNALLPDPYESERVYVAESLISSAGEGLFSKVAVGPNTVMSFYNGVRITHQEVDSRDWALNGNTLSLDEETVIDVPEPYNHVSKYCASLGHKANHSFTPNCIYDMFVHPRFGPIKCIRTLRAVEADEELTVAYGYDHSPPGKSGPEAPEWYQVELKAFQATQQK
Sequence of Protein arginine N-methyltransferase 3 (Homo sapiens) (O60678 2-531 limits assumed): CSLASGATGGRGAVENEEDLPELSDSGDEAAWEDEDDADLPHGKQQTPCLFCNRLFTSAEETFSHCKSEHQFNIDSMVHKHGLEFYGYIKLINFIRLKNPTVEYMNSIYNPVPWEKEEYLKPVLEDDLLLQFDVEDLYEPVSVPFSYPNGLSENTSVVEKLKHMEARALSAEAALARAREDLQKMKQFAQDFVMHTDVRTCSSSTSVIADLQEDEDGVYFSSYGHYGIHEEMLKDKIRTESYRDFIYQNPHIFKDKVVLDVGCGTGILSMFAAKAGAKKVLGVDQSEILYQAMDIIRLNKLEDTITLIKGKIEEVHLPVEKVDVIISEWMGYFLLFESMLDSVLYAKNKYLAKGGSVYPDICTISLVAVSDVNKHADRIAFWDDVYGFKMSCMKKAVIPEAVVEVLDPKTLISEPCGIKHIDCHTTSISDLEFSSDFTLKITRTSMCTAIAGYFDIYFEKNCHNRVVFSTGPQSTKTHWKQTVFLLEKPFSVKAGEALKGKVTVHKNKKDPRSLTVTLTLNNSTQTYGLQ
T1 sequence (Q8TEK3 whole entry, the tested form may be a part): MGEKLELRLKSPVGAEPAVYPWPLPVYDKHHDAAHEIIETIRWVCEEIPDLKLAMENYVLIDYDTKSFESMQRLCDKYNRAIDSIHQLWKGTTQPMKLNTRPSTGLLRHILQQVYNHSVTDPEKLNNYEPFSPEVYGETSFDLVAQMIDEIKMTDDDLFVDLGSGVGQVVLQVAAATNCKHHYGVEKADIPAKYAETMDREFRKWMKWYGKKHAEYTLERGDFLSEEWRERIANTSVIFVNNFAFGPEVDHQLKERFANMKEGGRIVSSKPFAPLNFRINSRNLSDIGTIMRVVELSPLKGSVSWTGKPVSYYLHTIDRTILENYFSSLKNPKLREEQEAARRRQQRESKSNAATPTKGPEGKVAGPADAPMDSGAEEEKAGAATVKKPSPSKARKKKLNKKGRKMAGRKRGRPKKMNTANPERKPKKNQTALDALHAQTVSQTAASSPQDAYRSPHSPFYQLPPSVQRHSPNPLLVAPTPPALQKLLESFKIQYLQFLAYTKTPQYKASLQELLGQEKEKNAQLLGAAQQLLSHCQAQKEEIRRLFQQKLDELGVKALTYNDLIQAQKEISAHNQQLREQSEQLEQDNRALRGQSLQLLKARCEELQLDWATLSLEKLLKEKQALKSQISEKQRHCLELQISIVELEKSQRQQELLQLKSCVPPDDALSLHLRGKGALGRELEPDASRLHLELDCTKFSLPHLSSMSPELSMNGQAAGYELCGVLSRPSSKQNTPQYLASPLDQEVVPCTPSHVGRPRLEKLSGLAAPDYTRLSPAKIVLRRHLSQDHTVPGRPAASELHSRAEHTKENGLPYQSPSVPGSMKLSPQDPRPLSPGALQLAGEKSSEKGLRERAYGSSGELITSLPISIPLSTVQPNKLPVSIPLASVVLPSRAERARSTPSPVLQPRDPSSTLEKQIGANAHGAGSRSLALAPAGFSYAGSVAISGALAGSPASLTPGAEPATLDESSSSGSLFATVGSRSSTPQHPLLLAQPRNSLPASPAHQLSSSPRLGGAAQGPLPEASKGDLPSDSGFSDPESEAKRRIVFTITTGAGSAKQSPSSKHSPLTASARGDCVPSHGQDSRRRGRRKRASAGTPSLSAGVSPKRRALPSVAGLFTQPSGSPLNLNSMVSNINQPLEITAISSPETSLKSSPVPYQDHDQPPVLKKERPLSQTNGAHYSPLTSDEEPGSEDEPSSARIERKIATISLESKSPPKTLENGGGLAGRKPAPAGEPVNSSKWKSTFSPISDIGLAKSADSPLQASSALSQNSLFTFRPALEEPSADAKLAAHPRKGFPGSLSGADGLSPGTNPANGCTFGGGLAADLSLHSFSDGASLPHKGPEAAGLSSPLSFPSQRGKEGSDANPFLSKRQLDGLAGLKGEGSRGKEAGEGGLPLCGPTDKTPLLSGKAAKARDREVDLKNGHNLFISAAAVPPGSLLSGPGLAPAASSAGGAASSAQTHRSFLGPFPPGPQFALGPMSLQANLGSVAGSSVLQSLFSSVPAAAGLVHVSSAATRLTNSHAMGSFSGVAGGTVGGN
Sequence of Histone-lysine N-methyltransferase KMT5C (Homo sapiens) (Q86Y97 whole entry, looked up): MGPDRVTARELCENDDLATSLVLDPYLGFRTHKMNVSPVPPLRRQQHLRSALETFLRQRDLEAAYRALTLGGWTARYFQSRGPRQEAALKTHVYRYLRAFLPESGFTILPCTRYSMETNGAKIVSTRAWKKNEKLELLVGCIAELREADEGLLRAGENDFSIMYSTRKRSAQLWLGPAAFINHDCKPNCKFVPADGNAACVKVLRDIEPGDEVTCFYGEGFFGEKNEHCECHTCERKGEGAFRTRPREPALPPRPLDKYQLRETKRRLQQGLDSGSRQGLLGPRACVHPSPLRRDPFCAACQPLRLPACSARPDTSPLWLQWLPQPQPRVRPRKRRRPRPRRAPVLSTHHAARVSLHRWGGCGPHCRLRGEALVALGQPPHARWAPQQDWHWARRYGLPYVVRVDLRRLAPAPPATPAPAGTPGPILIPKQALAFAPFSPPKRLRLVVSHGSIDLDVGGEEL
Sequence of N-lysine methyltransferase KMT5A (Homo sapiens) (Q9NQR1 whole entry): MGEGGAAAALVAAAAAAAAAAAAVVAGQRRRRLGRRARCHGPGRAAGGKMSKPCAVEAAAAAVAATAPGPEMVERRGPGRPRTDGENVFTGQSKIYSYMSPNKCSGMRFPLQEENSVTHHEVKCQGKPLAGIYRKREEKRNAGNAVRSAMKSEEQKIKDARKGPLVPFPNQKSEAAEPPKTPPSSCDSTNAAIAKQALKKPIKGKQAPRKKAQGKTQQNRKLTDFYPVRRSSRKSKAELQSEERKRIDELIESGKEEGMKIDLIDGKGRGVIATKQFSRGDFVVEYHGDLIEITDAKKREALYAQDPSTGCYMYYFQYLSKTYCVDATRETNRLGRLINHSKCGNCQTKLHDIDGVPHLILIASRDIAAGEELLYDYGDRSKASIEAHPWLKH
Sequence of Sigma non-opioid intracellular receptor 1 (Homo sapiens) (Q99720 whole entry): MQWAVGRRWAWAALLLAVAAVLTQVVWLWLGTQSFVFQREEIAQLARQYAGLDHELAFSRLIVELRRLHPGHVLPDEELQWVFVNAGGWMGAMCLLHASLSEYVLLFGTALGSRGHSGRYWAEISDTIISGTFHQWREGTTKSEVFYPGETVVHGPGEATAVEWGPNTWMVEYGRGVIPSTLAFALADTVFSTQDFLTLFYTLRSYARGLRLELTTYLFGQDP

Structure (SMILES): CC(C)N(CCCNC(=O)Nc1ccc(C(C)(C)C)cc1)C[C@H]1O[C@@H](n2cc(Br)c3c(N)ncnc32)[C@H](O)[C@@H]1O
- Kd [1]: 0.06 nM
- Papp A→B at 1.5 h, 10 µM [2]: 5.7 ×10⁻⁶ cm/s
- Papp B→A at 1.5 h, 10 µM [3]: 10.6 ×10⁻⁶ cm/s
- inhibition [4]: inactive
- inhibition [5]: inactive
- inhibition [6]: inactive
- inhibition [7]: inactive
- inhibition [8]: inactive
- inhibition [9]: inactive
- inhibition [10]: inactive
- inhibition [11]: inactive
- inhibition [12]: inactive
- inhibition [13]: inactive
- inhibition (Homo sapiens [14]): inactive
- inhibition [15]: inactive
- inhibition [16]: inactive
- inhibition [17]: -4%
- inhibition [18]: 0%
- inhibition [19]: 22%
- inhibition [20]: 17%
- inhibition [21]: 7%
- inhibition [22]: -1%
- inhibition [23]: -1%
- inhibition (Rattus norvegicus [24]): 2%
- inhibition [25]: 5%
- inhibition [26]: 7%
- inhibition [27]: -3%
- inhibition (Rattus norvegicus [28]): 8%
- inhibition (Rattus norvegicus [29]): 19%
- inhibition [30]: 0%
- inhibition [31]: -1%
- inhibition (Rattus norvegicus [32]): 10%
- inhibition [33]: 7%
- inhibition [34]: 19%
- inhibition (Homo sapiens [35]): -1%
- inhibition [36]: -3%
- inhibition at 1 µM (hERG (KCNH2)): -15%
- inhibition [37]: -5%
- inhibition [38]: 8%
- inhibition [39]: -10%
- inhibition [40]: 13%
- inhibition (Homo sapiens [41]): 13%
- Activity (MV4-11): Active
- Activity (MOLM-13 [42]): Tde
- Activity (MOLM-13 [43]): Dose-Dependent Effect
- inhibition (MOLM-13 [44]): Active
- inhibition (MOLM-13 [45]): Active
- Activity (Cord blood cell [46]): Active
- Activity (Cord blood cell [47]): inactive
- Kd [48]: 0.0561 nM
- IC50 (cells [49]): 8.8 nM
- IC50 (cells [50]): 2.65 nM

Structure (SMILES): COCCc1ccc(OCC(O)CNC(C)C)cc1 (stereo not given) [METOPROLOL]
- Papp A→B at 1.5 h, 10 µM [2]: 68.2 ×10⁻⁶ cm/s
- Papp B→A at 1.5 h, 10 µM [3]: 31.1 ×10⁻⁶ cm/s

Structure (SMILES): CC(C)N(CCCNC(=O)Nc1ccc(C(C)(C)C)cc1)C[C@H]1O[C@@H](n2ccc3c(N)ncnc32)[C@H](O)[C@@H]1O
- Papp B→A at 1.5 h, 10 µM [3]: 5.4 ×10⁻⁶ cm/s
- inhibition [4]: inactive
- inhibition [5]: inactive
- inhibition [6]: inactive
- inhibition [7]: inactive
- inhibition [8]: inactive
- inhibition [9]: inactive
- inhibition [10]: inactive
- inhibition [11]: inactive
- inhibition [12]: inactive
- inhibition [13]: inactive
- inhibition (Homo sapiens [14]): inactive
- inhibition [15]: inactive
- inhibition [16]: inactive
- IC50 [51]: 500 nM
- Activity (MV4-11): Active
- Activity (MOLM-13 [42]): Tde
- Activity (MOLM-13 [43]): Dose-Dependent Effect
- IC50 (cells [49]): 84 nM
- IC50 (cells [50]): 264 nM

Structure (SMILES): CC(C)N(CCCNC(=O)Nc1ccc(C(C)(C)C)cc1)C[C@H]1O[C@@H](n2cnc3c(N)ncnc32)[C@H](O)[C@@H]1O
- Activity (MV4-11): Active

Source: ChEMBL document CHEMBL5653612, “Catalytic site remodelling of the DOT1L methyltransferase by selective inhibitors” (Nat Commun, 2012)
